Results on 4 molecules are retold here after ChEMBL document CHEMBL3822380, “Simple avarone mimetics as selective agents against multidrug resistant cancer cells” (Eur J Med Chem, 2016).

The test system of one series is Bacillus spizizenii. Briefly: Antibacterial activity against Bacillus subtilis ATCC 6633 by broth microdilution method. In kind it is functional. The method in brief:
(§1)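 Broth microdilution per NCCLS. Compounds dissolved in DMSO as 10 mg/mL stock, diluted in Mueller Hinton broth (bacteria) or Sabouraud dextrose broth (fungi). Amikacin served as the positive control for bacteria and nystatin for fungi.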
Background: Dilution methods test growth across graded concentrations, often in twofold steps.

In a further series the test system is HaCaT. As to the kind of experiment: Cytotoxicity against human HaCaT cells after 72 hrs by MTT assay. In kind it is cell-based. Conditions: for IC50: Homo sapiens, HaCaT; for IC30: human, hacat. In short, it runs like this: (§2)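 Seeding in 96-well plates at 1000 (NCI-H460), 2000 (NCI-H460/R) or 4000 (HaCaT) cells/well, treated after 24 h for 72 h. MTT at 0.4 mg/mL final, 4 h at 37 °C. Formazan dissolved in DMSO, absorbance read at 540 nm. Inhibition % = (1 − A treated/A untreated)×100. IC30 and IC50 obtained by linear regression.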
A general note: Formazan colour is commonly taken as a measure of viable cells.

For another series, the system named is Staphylococcus aureus. As to the kind of experiment: Antibacterial activity against Staphylococcus aureus ATCC 6538 by broth microdilution method. The series is classed as functional. The method in brief: as §1
The subject of a further series is Kocuria rhizophila. Briefly: Antibacterial activity against Kocuria rhizophila ATCC 9341 by broth microdilution method. The series is classed as functional. Conditions: DC2201. The method in brief:
as §1

The subject of another series is Proteus hauseri. As to the kind of experiment: Antibacterial activity against Proteus hauseri ATCC 13315 by broth microdilution method. The series is classed as functional. In short, it runs like this:
as §1

Series [1] deals with NCI-H460. As to the kind of experiment: Cytotoxicity against human NCI-H460 cells after 72 hrs by MTT assay. The series is classed as functional, cell-based. Conditions: NCI-H460, 72 h. In short, it runs like this: as §2
In a further series the test system is Candida albicans. As to the kind of experiment: Antifungal activity against Candida albicans ATCC 10231 by broth microdilution method. In kind it is functional. The method in brief: as §1
Another series has as its system Escherichia coli. Briefly: Antibacterial activity against Escherichia coli ATCC 25922 by broth microdilution method. The series is classed as functional. In short, it runs like this: as §1
A short description of series [2]: Selectivity ratio of IC30/IC50 for human HaCaT cells to IC30/IC50 for human NCI-H460 cells. Conditions: HaCaT cells versus NCI-H460 cells. The series is classed as ADME, cell-based. In short, it runs like this: (§3)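 Fold threshold of 1.5 used to call selectivity to cancer cells, resistance, or selectivity to MDR cells.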
Series [3] concerns Micrococcus luteus. As to the kind of experiment: Antibacterial activity against Micrococcus luteus ATCC 10240 by broth microdilution method. In kind it is functional. The method in brief:
as §1

For a further series, the system named is Pseudomonas aeruginosa. As to the kind of experiment: Antibacterial activity against Pseudomonas aeruginosa ATCC 9027 by broth microdilution method. In kind it is functional. In short, it runs like this:
as §1

For series [4], the system named is NCI-H460. Briefly: Cytotoxicity against multidrug resistant human NCI-H460 cells after 72 hrs by MTT assay. The series is classed as functional, cell-based. As to conditions: NCI-H460, 72 h. In short, it runs like this: as §2
The test system of the next series is Aspergillus brasiliensis. As to the kind of experiment: Antifungal activity against Aspergillus brasiliensis ATCC 16404 by broth microdilution method. The series is classed as functional. The method in brief:
as §1

Another series concerns Saccharomyces cerevisiae. As to the kind of experiment: Antifungal activity against Saccharomyces cerevisiae ATCC 9763 by broth microdilution method. The series is classed as functional. In short, it runs like this: as §1
Series [5] relates to Micrococcus luteus. Briefly: Antibacterial activity against Micrococcus luteus ATCC 4698 by broth microdilution method. As to conditions: NCTC 2665. In kind it is functional. The method in brief:
as §1

The next series relates to Salmonella enteritidis. Briefly: Antibacterial activity against Salmonella enterica subsp. enterica serovar Enteritidis ATCC 13076 by broth microdilution method. In kind it is functional. The method in brief: as §1
In a further series the test system is Clostridium sporogenes. Briefly: Antibacterial activity against Clostridium sporogenes ATCC 19404 by broth microdilution method. In kind it is functional. In short, it runs like this: as §1
Series [6] in a line: Selectivity ratio of IC30/IC50 for human HaCaT cells to IC30/IC50 for multidrug resistant human NCI-H460 cells. The series is classed as ADME, cell-based. As to conditions: HaCaT cells versus multidrug resistant NCI-H460 cells. The method in brief: as §3

≈ marks a conversion by molar mass, not a printed value.

As usually defined, the MIC is the lowest concentration that inhibits growth of the organism. The low end stands for greater potency, the high end for weaker potency. Broadly, the IC50 is the point on the concentration scale where inhibition reaches its midpoint. Lower therefore signals greater potency. The IC30 is the concentration at which the effect reaches the 30% level. Low values mean an effect from little substance, high ones a need for much substance.

For the molecule `CCNC1=CC(=O)C=C(C(C)(C)C)C1=O`, the MIC with Bacillus spizizenii came out at 758 µM (≈ 157 µg/mL); in the series with Staphylococcus aureus, 24 µM (≈ 4.97 µg/mL); in the series on Kocuria rhizophila, 381 µM (≈ 79 µg/mL); against Proteus hauseri it was 758 µM (≈ 157 µg/mL); in the series with Candida albicans it was 1510 µM (≈ 313 µg/mL); against Escherichia coli it was 24 µM (≈ 4.97 µg/mL). In addition, the MIC in the series with Micrococcus luteus [3] came to 24 µM (≈ 4.97 µg/mL); against Pseudomonas aeruginosa it was 758 µM (≈ 157 µg/mL); against Aspergillus brasiliensis, 48 µM (≈ 9.95 µg/mL); against Saccharomyces cerevisiae, 1510 µM (≈ 313 µg/mL); against Micrococcus luteus [5] it was 758 µM (≈ 157 µg/mL); against Salmonella enteritidis it was 381 µM (≈ 79 µg/mL). The molecule also returned an MIC against Clostridium sporogenes of 758 µM (≈ 157 µg/mL). Moreover, the IC50 in the series on HaCaT was 30 µM; with NCI-H460 [1], 13 µM; with NCI-H460 [4], 14 µM. For the same molecule, the IC30 with HaCaT is 22 µM; in the series on NCI-H460 [1] it was 4 µM; in the series on NCI-H460 [4] it was 5 µM. The selectivity ratio in [2] and in series [6] was no more than 1.5 throughout.

On to `CNC1=CC(=O)C(C(C)(C)C)=CC1=O`, for which the MIC against Bacillus spizizenii was found to be 813 µM (≈ 157 µg/mL); with Staphylococcus aureus, 25 µM (≈ 4.83 µg/mL); against Kocuria rhizophila, 409 µM (≈ 79 µg/mL); in the series with Proteus hauseri it was 813 µM (≈ 157 µg/mL); against Candida albicans, 1620 µM (≈ 313 µg/mL); against Escherichia coli, 104 µM (≈ 20.1 µg/mL). Further, the MIC came to 103 µM (≈ 19.9 µg/mL) against Micrococcus luteus [3]; 1620 µM (≈ 313 µg/mL) against Pseudomonas aeruginosa; 51 µM (≈ 9.86 µg/mL) against Aspergillus brasiliensis; 1620 µM (≈ 313 µg/mL) with Saccharomyces cerevisiae; 831 µM (≈ 161 µg/mL) against Micrococcus luteus [5]; 813 µM (≈ 157 µg/mL) in the series on Salmonella enteritidis. In addition, in the series with Clostridium sporogenes, the MIC was 813 µM (≈ 157 µg/mL). In addition, the IC50 with HaCaT was determined as 28 µM; with NCI-H460 [1], 63 µM; with NCI-H460 [4], 58 µM. Besides, the IC30 was 17 µM in the series on HaCaT, 34 µM with NCI-H460 [1] and 31 µM in the series on NCI-H460 [4].

Turning to `CNC1=CC(=O)C=C(C(C)(C)C)C1=O`, the MIC came to 1620 µM (≈ 313 µg/mL) with Bacillus spizizenii; 51 µM (≈ 9.86 µg/mL) in the series with Staphylococcus aureus; 813 µM (≈ 157 µg/mL) in the series on Kocuria rhizophila; 1620 µM (≈ 313 µg/mL) with Proteus hauseri; 1620 µM (≈ 313 µg/mL) in the series with Candida albicans; 202 µM (≈ 39 µg/mL) in the series on Escherichia coli. For the same molecule, the minimum inhibitory concentration (MIC) stood at 202 µM (≈ 39 µg/mL) in the series with Micrococcus luteus [3]; 3240 µM (≈ 626 µg/mL) in the series on Pseudomonas aeruginosa; 103 µM (≈ 19.9 µg/mL) against Aspergillus brasiliensis; 3240 µM (≈ 626 µg/mL) against Saccharomyces cerevisiae; 1620 µM (≈ 313 µg/mL) with Micrococcus luteus [5]; 1620 µM (≈ 313 µg/mL) in the series on Salmonella enteritidis. In the series with Clostridium sporogenes, this molecule registered an MIC of 1620 µM (≈ 313 µg/mL). In addition, the results for the IC50 in the series with HaCaT, in the series with NCI-H460 [1] and in the series with NCI-H460 [4] were 10 µM, 25 µM and 23 µM, respectively. For the same molecule, the IC30 was found to be 8 µM with HaCaT, 14 µM in the series on NCI-H460 [1] and 15 µM in the series on NCI-H460 [4].

On to `CCNC1=CC(=O)C(C(C)(C)C)=CC1=O`, for which the minimum inhibitory concentration (MIC) against Bacillus spizizenii worked out at 1510 µM (≈ 313 µg/mL); in the series on Staphylococcus aureus, 96 µM (≈ 19.9 µg/mL); with Kocuria rhizophila, 758 µM (≈ 157 µg/mL); in the series with Proteus hauseri, 1510 µM (≈ 313 µg/mL); in the series with Candida albicans, 1510 µM (≈ 313 µg/mL); against Escherichia coli, 188 µM (≈ 39 µg/mL). Further, the MIC against Micrococcus luteus [3] stood at 48 µM (≈ 9.95 µg/mL); with Pseudomonas aeruginosa it was 3020 µM (≈ 626 µg/mL); with Aspergillus brasiliensis, 381 µM (≈ 79 µg/mL); in the series on Saccharomyces cerevisiae, 3020 µM (≈ 626 µg/mL); in the series with Micrococcus luteus [5] it was 1510 µM (≈ 313 µg/mL); with Salmonella enteritidis, 758 µM (≈ 157 µg/mL). In the series on Clostridium sporogenes, this molecule came in with a minimum inhibitory concentration (MIC) of 1510 µM (≈ 313 µg/mL). Besides, the figures for the half-maximal inhibitory concentration (IC50) in the series on HaCaT, in the series with NCI-H460 [1] and with NCI-H460 [4] were 75 µM, 64 µM and 65 µM, respectively. Moreover, the results for the IC30 in the series with HaCaT, with NCI-H460 [1] and in the series on NCI-H460 [4] were 50 µM, 45 µM and 45 µM, respectively.
